Data on 1 compound can be found in ChEMBL document CHEMBL4680220, “Synthesis and biological evaluation of acridine-based histone deacetylase inhibitors as multitarget agents against Alzheimer's disease” (Eur J Med Chem, 2020).

What all share (assay type): ADME, Microsome
The nature of data set [1]: Elimination rate constant in human liver microsomes at 1 uM preincubated for 3 mins followed by NADPH addition and measured up to 60 mins by LC-MS/MS analysis. To be noted: time <=63 min. In a few lines:
(§1)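 Mixed-gender human liver microsomes with test article at 1 µM final. Testosterone (5 µM) run separately as control. Mixture without cofactor equilibrated 3 min at 37 °C in a shaking water bath, then started with cofactor. Aliquots taken at 0, 10, 20, 30 and 60 min. CLint = k/P, where k is the elimination rate constant and P is the incubation protein concentration.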

Data set [2] in a line: Half life in human liver microsomes at 1 uM preincubated for 3 mins followed by NADPH addition and measured up to 60 mins by LC-MS/MS analysis. The following applies: time <=63 min. In a few lines: as §1
For orientation: Liver microsomes are vesicles of endoplasmic reticulum, rich in cytochrome P450 enzymes.

A short description of data set [3]: Intrinsic clearance in human liver microsomes at 1 uM preincubated for 3 mins followed by NADPH addition and measured up to 60 mins by LC-MS/MS analysis. To be noted: 1 h, time <=63 min. The essentials:
as §1

The structures appear in SMILES notation.

A word on the half-life: it is the time in which the quantity being followed falls by half. `C[C@]12CC[C@H]3[C@@H](CCC4=CC(=O)CC[C@@]43C)[C@@H]1CC[C@@H]2O` [TESTOSTERONE] gave a k el at 1 h, 1 µM in data set [1] of 0.00045 s⁻¹. In data set [2], this compound gave a half-life at 1 µM of 25.7 min. Moreover, the CLint in data set [3] worked out at 54 µL/min/mg.
